Bioassay records as filed in PubChem BioAssay.
Rows were chosen to be rich in hits. Some 2.2% of all compounds tested hit in one or more screens of this group.
Ba/F3 V617F tox: lowers viability of Ba/F3 cells expressing EpoR and JAK2V617F | ATP luminescence | inhibition, % at 5.6 µM | 220,000 tested, 1.1% active | AID 1446;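 active = inhibition above the campaign mean plus 3 SD over all tested compounds, cut at about 24% in these data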;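 also: cytokine-independent growth of Ba/F3 cells driven by EpoR plus mutant JAK2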
IEC-6 tox: kills IEC-6 intestinal cells in KLF5 counter-screen; inhibition, % at 5 µM; 290,000 tested, 0.78% active; AID 1825; IEC-6 cytotoxicity, luminescence viability; in the data active = inhibition above about 22%
bCat nuc transl: alters nuclear translocation of beta-catenin in HeLa cells | nuclear translocation activity, % at 5 µM | AID 1665 | 190,000 tested, 0.3% active | immunofluorescence imaging;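 active = nuclear translocation activity above 50% at 5 µM, with a well cell count of 50 or more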;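 also: per-cell ratio of nuclear to cytoplasmic median beta-catenin stain intensity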
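Test system: human HeLa cells, endogenous beta-catenin. Times: 24 h compound exposure, 37°C. Measured by: beta-catenin immunofluorescence imaging with DAPI.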
MT stabilize HCS: microtubule stabilization, imaging screen; % tubulin-high responders, % at 10 µM; AID 2205; 200,000 tested, 0.83% active; HeLa tubulin immunostaining HCS, 24 h; share of cells brighter than vehicle mean+2SD;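 active = plate Z-score above 3 for both tubulin-high and condensed-nucleus cell shares, with cell loss under 80%, at 10 µM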;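 also: anti alpha tubulin signal scored within the nucleus-defined area of each cell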
APP 5UTR inh: APP translation inhibition. 190,000 tested, 0.82% active. SH-SY5Y APP 5'UTR-luciferase reporter, luminescence. inhibition, % at 2 µM;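 active = inhibition above a set limit, derived from the sample mean plus 3 SD, cut at about 45% in these data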
BaF3 parental: parental Ba/F3 viability inhibition as JAK2V617F counter-screen; CellTiter-Glo ATP luminescence; inhibition, % at 5.6 µM; 220,000 tested, 1.1% active; AID 1486;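 active = inhibition above a per-campaign cutoff, the mean inhibition of all tested compounds plus 3 SD, cut at about 27% in these data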
A number is an active result; - = inactive; . = not tested or not shown.

SMILES | Ba/F3 V617F tox | IEC-6 tox | bCat nuc transl | MT stabilize HCS | APP 5UTR inh | BaF3 parental
COc1ccc(CNC(=O)CN(Cc2ccc(OC)cc2)C(=O)CCC(=O)Nc2ccccn2)cc1 | . | - | . | . | . | .
Cc1ccccc1OCc1n(CC(=O)OC2CC(C)CCC2C(C)C)c2ccccc2[n+]1C (stereo not given) | 101 | - | - | - | - | 80
O=C(Nc1ccccc1)Nc1cccc(Cl)c1Cl | - | - | - | - | - | -
CC(C)(O)C#Cc1ccc(CN2CCN(C3CCCC3)C(CCO)C2)cc1 (stereo not given) | - | - | - | - | - | -
CCOc1ccccc1NC(=O)N1CCc2ccccc2C1 | . | - | . | . | . | .
COC(=O)c1ccccc1NC(=O)CSc1[nH]c(=O)cc(C)c1C#N | - | - | - | - | - | -
COc1ccc(NC(=O)COc2ccccc2C(=O)NCC(c2ccccc2)N(C)C)cc1Cl (stereo not given) | . | - | . | . | . | .
Cc1ccc(/C=N/NC(=O)C2CC(=O)N(c3ccccc3)C2)s1 (stereo not given) | - | - | 57 | - | - | -
COc1ccc(OC)c(-c2cc(C(=O)NC3CCCC3)c3ccccc3n2)c1 | . | - | . | . | . | .
N=C1/C(=C/c2cccn2CCOc2ccccc2)C(=O)N=C2SC=C(c3ccccc3)N12 | - | - | - | 30 | - | -
Oc1c(C(c2cccs2)N2CCN(c3ccccc3)CC2)ccc2cccnc12 (stereo not given) | 98 | - | - | - | 59 | 83
Cc1nc2c3ccccc3n(Cc3ccccc3F)c2s1 | - | - | - | - | - | -
CCOc1cc(/C=C(/C#N)C(=O)Nc2ccc(O)cc2)cc(Br)c1O | - | - | 62 | - | - | -
COc1cccc(NC(=O)C2CCN(S(=O)(=O)c3ccc4[nH]c(=O)ccc4c3)CC2)c1 | . | - | . | . | . | .
O=C(Nc1ccccc1N(C(=O)c1ccco1)S(=O)(=O)c1cccs1)c1ccco1 | - | - | . | 11 | - | -
CCc1nnc(NC(=O)c2nc(Cl)ccc2Cl)s1 | . | - | . | . | . | .
CC(C)(C)CC(=O)N1CCN(Cc2ccc3c(c2)OCO3)CC1 | . | - | . | . | . | .
O=C1N/C(=C/c2ccc(Br)cc2)C(O)=C1C=NCc1ccccc1 | - | - | - | - | 59 | -
O=C(Nc1ccc2oc(-c3cccnc3)nc2c1)c1ccc([N+](=O)[O-])o1 | - | - | - | - | 60 | -
COc1ccc(C2CC(C)(c3ccc(OC)cc3OC)Nc3ccccc3N2)c(OC)c1 (stereo not given) | 61.9 | - | - | - | - | 72.4
O=C(Cn1c(-c2ccccc2)c[n+]2ccsc12)c1ccccc1 | 70 | - | - | - | - | 60
CC(C)(C)C(=O)NC1CCN(CC(=O)Nc2ccc3c(c2)OCO3)CC1 | . | - | . | . | . | .
COC(=O)Oc1ccc(/C=C/C(=O)OC(C)C)cc1OC(=O)OC | 70.7 | - | - | - | - | 34.7
CCCCCCCCCCCCOC(=O)C[N+](C)(C)C | - | - | - | . | . | -
CC(C)c1ccc(C2C3=C(COC3=O)Nc3cc4c(cc32)OCO4)cc1 (stereo not given) | 71 | 90 | 74 | - | 95 | 77
SMILES | Ba/F3 V617F tox | IEC-6 tox | bCat nuc transl | MT stabilize HCS | APP 5UTR inh | BaF3 parental
CC1CCCC(NC(=O)COC(=O)CN2C(=O)C3CCCCC3C2=O)C1C (stereo not given) | - | - | - | - | 66 | -
COc1cc(NC(=O)NNC(=O)c2cc3occc3n2C)cc(OC)c1OC | . | - | . | . | . | .
Nc1ncnc2c1ncn2[C@@H]1O[C@H](CO)C[C@@H]1O | - | 65.9 | - | . | . | -
COC(=O)C1CCN(Cc2cn(-c3ccccc3)nc2-c2ccc3c(c2)OCO3)CC1 | - | - | - | - | - | -
COc1cc(C(=O)OCC(=O)c2cc(C)n(C)c2C)cc(OC)c1OC | - | - | 68.6 | - | - | -
O=C(NC1CCCC1)C(c1ccccc1)N(Cc1ccccc1)C(=O)c1csnn1 (stereo not given) | . | - | . | . | . | .
COCCCN(C(C)=O)c1nc(-c2ccc(OC)cc2)cs1 | - | - | - | 23 | - | -
CCOC(=O)c1sc(NC(=O)c2cccs2)cc1C | - | - | - | - | - | -
CC[n+]1c(/C=C2/C=C(C)CC(C)(C)C2)sc2ccc(OC)cc21 | 64 | - | - | - | - | 59
COC(OC)c1ccc(C#N)c(=O)[nH]1 | - | - | - | - | 46.5 | -
Cc1ccccc1N1CCN(C2CCCN(C(=O)c3ccnn3C)C2)CC1 (stereo not given) | . | - | . | . | . | .
CCN1CCN(c2cc(C)c3cc(NC(=O)c4ccncc4)ccc3n2)CC1 | . | . | - | - | - | .
COc1ccc(C(=O)NCCSCc2ccccc2)cc1OC | - | - | - | - | - | -
NC(=O)CC(NC(=O)Cc1ccc(Cl)cc1)c1ccc(NCCN2CCOCC2)c([N+](=O)[O-])c1 (stereo not given) | . | - | . | . | . | .
CC(=O)NC1=C(C#N)C(c2ccccc2)c2c(ccc3ccccc23)O1 (stereo not given) | - | - | 58 | 43 | . | -
O=C(NCc1ccco1)C1CCCN(c2nnc(-n3cccc3)s2)C1 (stereo not given) | . | - | . | . | . | .
COc1cccc(C2CC(c3ccc(Br)cc3)=NN2C(=O)c2ccncc2)c1OC (stereo not given) | - | - | - | - | - | -
CCCCCN(C(=O)CCC(=O)OCC(=O)N(C)Cc1ccc(C)cc1)c1c(N)n(CCCC)c(=O)[nH]c1=O | . | - | . | . | . | .
CCCn1nc(C(=O)NNC(=O)c2cccc(S(=O)(=O)NC(C)C)c2)c2ccccc2c1=O | . | - | . | . | . | .
Cc1ccc(N/C(N)=N/c2nc(C)cc(N3CCCCC3)n2)c(C)c1 | 70.6 | - | - | - | - | 66.3
O=C(CSc1ccc2c(c1)OCCO2)Nc1ncc(Cl)cc1Cl | - | - | - | - | 46 | -
COc1ccc(C(=O)NCc2nnc(SCC(=O)NCc3ccco3)o2)cc1 | . | - | . | . | . | .
O=C(O)CC1(CC(=O)NCc2ccncc2)CCCCC1 | - | - | - | . | . | -
O=C1c2[nH]nc(-c3ccccc3O)c2C(c2cccc(Cl)c2)N1Cc1ccco1 (stereo not given) | - | - | - | 17 | - | -
COc1ccccc1CNS(=O)(=O)c1cccs1 | . | - | . | . | . | .
SMILES | Ba/F3 V617F tox | IEC-6 tox | bCat nuc transl | MT stabilize HCS | APP 5UTR inh | BaF3 parental
Fc1c(CSC(=S)N2CCOCC2)cccc1CSC(=S)N1CCOCC1 | - | - | - | . | . | -
Cc1cccc(-c2onc3ccc(C(=O)/C=C/N(C)C)cc23)c1 | . | - | . | . | . | .
CCC1CCCCN1CCCNC(=O)c1ccc(N2CCOCC2)c(NS(=O)(=O)c2ccc(OC)cc2)c1 (stereo not given) | - | - | - | - | - | 52
COc1ccc(CNC(=O)C2CC(c3ccccc3C(F)(F)F)=NO2)cc1 (stereo not given) | . | . | - | . | . | .
O=C(O)CCCCCNS(=O)(=O)c1cccc2c1C(=O)c1ccccc1C2=O | - | 25.9 | - | - | - | -
C=CCN=c1scc(-c2ccccc2)n1/N=C/c1ccccn1 | 53 | 31 | - | - | - | 57
O=S(=O)(c1cnc(Cl)c(Cl)c1)N1CCCc2ccccc21 | - | - | - | - | - | -
COc1ccc(C(=O)Nc2sc3c(c2C#N)CCN(C(C)=O)C3)cc1 | - | - | 60.0 | 14.3 | - | -
Cc1cc(Br)cc(/C=N/NC(=O)c2ccc3c(c2)OCO3)c1O | . | - | . | . | . | .
